Consider seven compounds from ChEMBL document CHEMBL1143851, “Antimicrobial susceptibilities of Peptostreptococcus anaerobius and the newly described Peptostreptococcus stomatis isolated from various human sources” (2007).

Experiment [1] deals with Peptostreptococcus stomatis. Briefly: Antibacterial activity against Peptostreptococcus stomatis. It is filed as functional. The gist of the method: (§1)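 Clinical isolates (1985–2005) revived from −70°C stocks and subcultured on brucella blood agar. Etest MICs: 48-h anaerobic growth on prereduced brucella and fastidious anaerobe agars (5% defibrinated sheep blood, hemin, vitamin K1) suspended in 0.9% NaCl to 1–2 McFarland, spread on fresh plates of both media; incubated anaerobically at 37°C for 48 h (72 h for slow growers).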

The subject of experiment [2] is Peptostreptococcus anaerobius. The experiment in a line: Antibacterial activity against Peptostreptococcus anaerobius. Type of experiment: functional. In outline:
as §1

≈ marks a conversion by molar mass, not a printed value.

What is called MIC50 is the lowest concentration that inhibits either 50% of growth or 50% of the strains tested, depending on the study. Low readings indicate greater potency, high ones weaker potency. A word on the MIC90: it is an inhibitory concentration at the 90% level, which refers to growth in some studies and to a panel of isolates in others. A low value points to greater potency. As to `CC1(C)S[C@@H]2[C@H](NC(=O)[C@H](N)c3ccc(O)cc3)C(=O)N2[C@H]1C(=O)O` [AMOXICILLIN], the MIC50 in experiment [1] is less than 0.016 µg/mL; in experiment [2], 0.125 µg/mL (≈ 0.342 µM). For the same compound, the MIC90 in experiment [1] was 0.094 µg/mL (≈ 0.257 µM); in experiment [2], 0.38 µg/mL (≈ 1.04 µM).
In the case of `CC[C@H]1OC(=O)[C@H](C)[C@@H](O[C@H]2C[C@@](C)(OC)[C@@H](O)[C@H](C)O2)[C@H](C)[C@@H](O[C@@H]2O[C@H](C)C[C@H](N(C)C)[C@H]2O)[C@](C)(O)C[C@@H](C)CN(C)[C@H](C)[C@@H](O)[C@]1(C)O` [AZITHROMYCIN], in experiment [1], the MIC50 was determined as 0.19 µg/mL (≈ 0.254 µM) and the MIC90 turned out to be 0.75 µg/mL (≈ 1 µM). In experiment [2], this compound showed an MIC50 of 0.5 µg/mL (≈ 0.668 µM) and an MIC90 of 1 µg/mL (≈ 1.34 µM).
In experiment [1], `CO[C@@]1(NC(=O)Cc2cccs2)C(=O)N2C(C(=O)O)=C(COC(N)=O)CS[C@@H]21` [CEFOXITIN] showed an MIC50 of 0.064 µg/mL (≈ 0.15 µM) and an MIC90 of 0.38 µg/mL (≈ 0.889 µM). For the same compound, in experiment [2], the MIC50 is 0.38 µg/mL (≈ 0.889 µM) and the MIC90 was found to be 0.75 µg/mL (≈ 1.75 µM).
For `CCC[C@@H]1C[C@@H](C(=O)N[C@@H]([C@H]2O[C@H](SC)[C@H](O)[C@@H](O)[C@H]2O)[C@H](C)Cl)N(C)C1` [CLINDAMYCIN], the MIC50 in experiment [1] was less than 0.016 µg/mL; in experiment [2] it was 0.19 µg/mL (≈ 0.447 µM). The values for the MIC90 in experiment [1] and in experiment [2] were 0.016 µg/mL (≈ 0.0376 µM) and 0.75 µg/mL (≈ 1.76 µM), respectively.
The matching figures for `C[C@@H](O)[C@H]1C(=O)N2C(C(=O)O)=C(S[C@@H]3CN[C@H](C(=O)Nc4cccc(C(=O)O)c4)C3)[C@H](C)[C@H]12` [ERTAPENEM]: 0.047 µg/mL (≈ 0.0988 µM), 0.25 µg/mL (≈ 0.526 µM), 0.19 µg/mL (≈ 0.4 µM) and 0.38 µg/mL (≈ 0.799 µM).
The matching figures for `Cc1ncc([N+](=O)[O-])n1CCO` [METRONIDAZOLE]: less than 0.016 µg/mL, 0.094 µg/mL (≈ 0.549 µM), 0.047 µg/mL (≈ 0.275 µM) and 0.19 µg/mL (≈ 1.11 µM).
In experiment [1], `COc1c(N2C[C@@H]3CCCN[C@@H]3C2)c(F)cc2c(=O)c(C(=O)O)cn(C3CC3)c12` [MOXIFLOXACIN] displayed an MIC50 of 0.094 µg/mL (≈ 0.234 µM) and an MIC90 of 0.125 µg/mL (≈ 0.311 µM). In experiment [2], this compound showed an MIC50 of 0.125 µg/mL (≈ 0.311 µM) and an MIC90 of 0.125 µg/mL (≈ 0.311 µM).
